According to ChEMBL document CHEMBL2417474, “Synthesis, antiproliferative and anti-inflammatory activities of some novel 6-aryl-2-(p-(methanesulfonyl)phenyl)-4,5-dihydropyridazi-3(2H)-ones” (Eur J Med Chem, 2013):

How the values were obtained:
Type in all cases: functional
HOP-92 = test: Growth inhibition of human HOP92 cells assessed as cell growth at 10 uM after 48 hrs by sulforhodamine B assay; conditions: HOP-92, 48 h, read-out: Activity
HT-29 [1] = test: Growth inhibition of human HT-29 cells assessed as cell growth at 10 uM after 48 hrs by sulforhodamine B assay; conditions: HT-29, 48 h, read-out: Activity
MDA-MB-231 [2] = test: Growth inhibition of human MDA-MB-231 cells assessed as cell growth at 10 uM after 48 hrs by sulforhodamine B assay; conditions: MDA-MB-231, 48 h, read-out: Activity
SK-OV-3 = test: Growth inhibition of human SKOV3 cells assessed as cell growth at 10 uM after 48 hrs by sulforhodamine B assay; conditions: SK-OV-3, 48 h, read-out: Activity
HCT-116 = test: Growth inhibition of human HCT116 cells assessed as cell growth at 10 uM after 48 hrs by sulforhodamine B assay; conditions: HCT-116, 48 h, read-out: Activity
HCT-15 = test: Growth inhibition of human HCT15 cells after 48 hrs by sulforhodamine B assay; conditions: HCT-15, 48 h
Summary of the method: (§1)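 NCI 60-cell-line panel grown in RPMI-type medium with 5% fetal calf serum and 2 mM L-glutamine. Cells preincubated 24 h, then exposed continuously for 48 h to compound in DMSO at 10^-4 to 10^-8 M (five 10-fold levels). Growth read by SRB protein stain. GI50 is the concentration giving a 50% reduction in net protein increase relative to control cells.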

SK-MEL-2 [3] = test: Growth inhibition of human SK-MEL-2 cells after 48 hrs by sulforhodamine B assay; conditions: SK-MEL-2, 48 h
Summary of the method: (§2)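 NCI 60-cell-line panel. Cells were grown in medium with 5% fetal calf serum and 2 mM L-glutamine, then preincubated 24 h in plates. Compounds were added from DMSO at five 10-fold concentrations from 100 to 0.01 µM and left on cells continuously for 48 h. Cell growth was read by sulforhodamine B protein stain. GI50 is the concentration that halves net protein increase relative to control cells.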

786-0 = test: Growth inhibition of human 786-0 cells assessed as cell growth at 10 uM after 48 hrs by sulforhodamine B assay; conditions: 786-0, 48 h, read-out: Activity
RXF 393 = test: Growth inhibition of human RXF393 cells assessed as cell growth at 10 uM after 48 hrs by sulforhodamine B assay; conditions: RXF 393, 48 h, read-out: Activity
DU-145 = test: Growth inhibition of human DU145 cells after 48 hrs by sulforhodamine B assay; conditions: DU-145, 48 h; summary of the method: as §1
U-251 = test: Growth inhibition of human U251 cells after 48 hrs by sulforhodamine B assay; conditions: U-251, 48 h
Summary of the method: (§3)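 NCI 60-line panel. Cells were grown in medium with 5% fetal calf serum and 2 mM L-glutamine and preincubated 24 h in plates. Compound in DMSO was added at 10^-4 to 10^-8 M (five 10-fold levels), with continuous exposure for 48 h. Growth was read by SRB protein staining. GI50 is the concentration giving 50% reduction in net protein increase versus control cells.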

SK-MEL-2 [4] = test: Growth inhibition of human SK-MEL-2 cells assessed as cell growth at 10 uM after 48 hrs by sulforhodamine B assay; conditions: SK-MEL-2, 48 h, read-out: Activity
UACC-62 = test: Growth inhibition of human UACC62 cells after 48 hrs by sulforhodamine B assay; conditions: UACC-62, 48 h; summary of the method: as §3
[5] = Growth inhibition of human NCI-ADR-RES cells after 48 hrs by sulforhodamine B assay; summary of the method: as §2
MDA-MB-231 [6] = test: Growth inhibition of human MDA-MB-231 cells after 48 hrs by sulforhodamine B assay; conditions: MDA-MB-231, 48 h; summary of the method: as §1
HOP-62 = test: Growth inhibition of human HOP62 cells after 48 hrs by sulforhodamine B assay; conditions: HOP-62, 48 h; summary of the method: as §1
A549 = test: Growth inhibition of human A549/ATCC cells assessed as cell growth at 10 uM after 48 hrs by sulforhodamine B assay; conditions: A549, 48 h, read-out: Activity
SK-MEL-5 = test: Growth inhibition of human SK-MEL-5 cells assessed as cell growth at 10 uM after 48 hrs by sulforhodamine B assay; conditions: SK-MEL-5, 48 h, read-out: Activity
NCI-H226 = test: Growth inhibition of human NCI-H226 cells after 48 hrs by sulforhodamine B assay; conditions: NCI-H226, 48 h; summary of the method: as §2
SN12C = test: Growth inhibition of human SN12C cells assessed as cell growth at 10 uM after 48 hrs by sulforhodamine B assay; conditions: read-out: Activity
Malme-3M = test: Growth inhibition of human MALME-3M cells after 48 hrs by sulforhodamine B assay; summary of the method: as §1
SNB-75 = test: Growth inhibition of human SNB75 cells assessed as cell growth at 10 uM after 48 hrs by sulforhodamine B assay; conditions: SNB-75, 48 h, read-out: Activity
OVCAR-3 = test: Growth inhibition of human OVCAR3 cells assessed as cell growth at 10 uM after 48 hrs by sulforhodamine B assay; conditions: OVCAR-3, 48 h, read-out: Activity
HT-29 [7] = test: Growth inhibition of human HT-29 cells after 48 hrs by sulforhodamine B assay; conditions: HT-29, 48 h; summary of the method: as §1
PC-3 = test: Growth inhibition of human PC3 cells assessed as cell growth at 10 uM after 48 hrs by sulforhodamine B assay; conditions: PC-3, 48 h, read-out: Activity
LOX IMVI = test: Growth inhibition of human LOXIMVI cells after 48 hrs by sulforhodamine B assay; summary of the method: as §1
[8] = Growth inhibition of human HCC2998 cells after 48 hrs by sulforhodamine B assay; conditions: HCC 2998, 48 h; summary of the method: as §1
M14 = test: Growth inhibition of human M14 cells assessed as cell growth at 10 uM after 48 hrs by sulforhodamine B assay; conditions: M14, 48 h, read-out: Activity
UACC-257 = test: Growth inhibition of human UACC257 cells after 48 hrs by sulforhodamine B assay; conditions: UACC-257, 48 h; summary of the method: as §3
SNB-19 = test: Growth inhibition of human SNB19 cells assessed as cell growth at 10 uM after 48 hrs by sulforhodamine B assay; conditions: SNB-19, 48 h, read-out: Activity
ACHN = test: Growth inhibition of human ACHN cells assessed as cell growth at 10 uM after 48 hrs by sulforhodamine B assay; conditions: read-out: Activity
[9] = read-out: LC50 (the source's name)

`Cc1cc(O)ccc1C1=NN(c2ccc(S(C)(=O)=O)cc2)C(=O)CC1` showed a growth at 10 µM (HOP-92) of 92.8%, a growth at 10 µM (HT-29 [1]) of 38.9% and a growth at 10 µM (MDA-MB-231 [2]) of 74.8%. For the same molecule, the growth at 10 µM (SK-OV-3) was 85%, the growth at 10 µM (HCT-116) was 52.4% and the GI50 (HCT-15) was 7.91 µM. It also gave an LC50 (HCT-15) greater than 100 µM, a TGI (HCT-15) greater than 100 µM and a GI50 (SK-MEL-2 [3]) of 3.48 µM. It also gave an LC50 (SK-MEL-2 [3]) greater than 100 µM, a TGI (SK-MEL-2 [3]) of 32.8 µM and a growth at 10 µM (786-0) of 84.1%. It also gave a growth at 10 µM (RXF 393) of 81.2%, a GI50 (DU-145) of 24.7 µM and a TGI (DU-145) greater than 100 µM. It also gave a CC50 (DU-145; [9]) greater than 100 µM, a GI50 (U-251) of 4.3 µM and a TGI (U-251) greater than 100 µM. For the same molecule, the CC50 (U-251; [9]) was greater than 100 µM, the growth at 10 µM (SK-MEL-2 [4]) was 68.7% and the GI50 (UACC-62) was 4 µM. For the same molecule, the LC50 (50% net cell kill concentration) (UACC-62) was greater than 100 µM, the TGI (UACC-62) was greater than 100 µM and the GI50 [5] was 3.26 µM. For the same molecule, the LC50 [5] was greater than 100 µM, the TGI [5] was greater than 100 µM and the GI50 (MDA-MB-231 [6]) was 17.1 µM. The LC50 (MDA-MB-231 [6]) was greater than 100 µM, the TGI (MDA-MB-231 [6]) was greater than 100 µM and the GI50 (HOP-62) was 9.07 µM. The TGI (HOP-62) was greater than 100 µM, the CC50 (HOP-62; [9]) was greater than 100 µM and the growth at 10 µM (A549) was 72.2%. The growth at 10 µM (SK-MEL-5) was 68.3%, the GI50 (NCI-H226) was greater than 100 µM and the TGI (NCI-H226) was greater than 100 µM. It also gave a CC50 (NCI-H226; [9]) greater than 100 µM, a growth at 10 µM (SN12C) of 90.3% and a GI50 (Malme-3M) of 5.37 µM. For the same molecule, the TGI (Malme-3M) was greater than 100 µM, the CC50 (Malme-3M; [9]) was greater than 100 µM and the growth at 10 µM (SNB-75) was 75.2%. The growth at 10 µM (OVCAR-3) was 65.1%, the GI50 (HT-29 [7]) was 3.7 µM and the LC50 (50% lethal concentration) (HT-29 [7]) was greater than 100 µM. For the same molecule, the TGI (HT-29 [7]) was 32.3 µM, the growth at 10 µM (PC-3) was 77.9% and the GI50 (LOX IMVI) was 7.25 µM. It also gave a TGI (LOX IMVI) greater than 100 µM, a CC50 (LOX IMVI; [9]) greater than 100 µM and a GI50 [8] of 46.7 µM. The TGI [8] was greater than 100 µM, the CC50 [8, 9] was greater than 100 µM and the growth at 10 µM (M14) was 49.2%. It also gave a GI50 (UACC-257) of 5.65 µM, an LC50 (concentration killing 50% of cells) (UACC-257) greater than 100 µM and a TGI (UACC-257) greater than 100 µM. It also gave a growth at 10 µM (SNB-19) of 78.2% and a growth at 10 µM (ACHN) of 79.7%.
